Laboratory results taken from ChEMBL document CHEMBL1122917, “Vinblastin-23-oyl amino acid derivatives: chemistry, physicochemical data, toxicity, and antitumor activities against P388 and L1210 leukemias” (J Med Chem, 1985).

What was measured:
Format in all cases: functional
Mus musculus [1] = assay: Percent increase in life span of DBA2 mice after inoculation with L1210 leukemia intravenously at a dose of 50 mg/kg per day; conditions: route intravenous
How it was run: (§1)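 Female DBA2 mice inoculated iv on day 0 with 10^4 L1210 cells; drugs given iv as sulfate salts in physiological saline, mostly once on day 1. %ILS from all deaths and survivors as (T/C × 100) − 100; survivors scored on days 30 and 60.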

Mus musculus [2] = assay: Percent increase in life span of DBA2 mice after inoculation with L1210 leukemia intravenously at a dose of 55 mg/kg per day; conditions: route intravenous; how it was run: as §1
Mus musculus [3] = assay: Number of survivors on 60th day at dose 55 mg/kg/day in 10 mice implanted with P388 leukemia cell line
Mus musculus [4] = assay: Number of survivors on 60th day at dose 60 mg/kg/day in 10 mice implanted with P388 leukemia cell line
How it was run: (§2)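 Female DBA2 mice inoculated iv on day 0 with 10^4 P388 cells; single iv treatment on day 1 with drug as sulfate salt in physiological saline. Survival followed; %ILS from all deaths and survivors as (T/C × 100) − 100, maximal MST 30 days; survivors counted on days 30 and 60. Most experiments confirmed three times.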

Mus musculus [5] = assay: Percent increase in life span at dose 70 mg/kg/day in 10 mice implanted with P388 leukemia cell line; how it was run: as §2
Mus musculus [6] = assay: Number of survivors of DBA2 mice on 30th day after inoculation with L1210 leukemia cell line intravenously at a dose of 50 mg/kg/day; 0/10; conditions: route intravenous
Mus musculus [7] = assay: Number of survivors of DBA2 mice on 30th day after inoculation with L1210 leukemia cell line intravenously at a dose of 55 mg/kg/day; 0/10; conditions: route intravenous
Mus musculus [8] = assay: Number of survivors on 60th day at dose 50 mg/kg/day in 10 mice implanted with P388 leukemia cell line
Mus musculus [9] = assay: Percent increase in life span at dose 30 mg/kg/day in 10 mice implanted with P388 leukemia cell line; how it was run: as §2
Mus musculus [10] = assay: Percent increase in life span at dose 40 mg/kg/day in 10 mice implanted with P388 leukemia cell line; how it was run: as §2
Mus musculus [11] = assay: Percent increase in life span at dose 55 mg/kg/day in 10 mice implanted with P388 leukemia cell line; how it was run: as §2
Mus musculus [12] = assay: Percent increase in life span at dose 60 mg/kg/day in 10 mice implanted with P388 leukemia cell line; how it was run: as §2
Mus musculus [13] = assay: Number of survivors on 60th day at dose 40 mg/kg/day in 10 mice implanted with P388 leukemia cell line
Mus musculus [14] = assay: Number of survivors on 30th day at dose 30 mg/kg/day in 10 mice implanted with P388 leukemia cell line
Mus musculus [15] = assay: Number of survivors on 30th day at dose 40 mg/kg/day in 10 mice implanted with P388 leukemia cell line
Mus musculus [16] = assay: Number of survivors on 30th day at dose 50 mg/kg/day in 10 mice implanted with P388 leukemia cell line
Mus musculus [17] = assay: Number of survivors on 60th day at dose 30 mg/kg/day in 10 mice implanted with P388 leukemia cell line
Mus musculus [18] = assay: Number of survivors on 60th day at dose 70 mg/kg/day in 10 mice implanted with P388 leukemia cell line; how it was run: as §2
Mus musculus [19] = assay: Number of survivors on 30th day at dose 55 mg/kg/day in 10 mice implanted with P388 leukemia cell line
Mus musculus [20] = assay: Number of survivors on 30th day at dose 60 mg/kg/day in 10 mice implanted with P388 leukemia cell line
Mus musculus [21] = assay: Number of survivors of DBA2 mice on 60th day after inoculation with L1210 leukemia cell line intravenously at a dose of 50 mg/kg/day; 0/10; conditions: route intravenous
Mus musculus [22] = assay: Number of survivors of DBA2 mice on 60th day after inoculation with L1210 leukemia cell line intravenously at a dose of 55 mg/kg/day; 0/10; conditions: route intravenous
Mus musculus [23] = assay: Number of survivors on 30th day at dose 70 mg/kg/day in 10 mice implanted with P388 leukemia cell line
Mus musculus [24] = assay: Percent increase in life span at dose 50 mg/kg/day in 10 mice implanted with P388 leukemia cell line; how it was run: as §2
Mus musculus [25] = assay: Number of survivors on 60th day at dose 20 mg/kg/day in 10 mice implanted with P388 leukemia cell line; 0/10
Mus musculus [26] = assay: Percent increase in life span of DBA2 mice after inoculation with L1210 leukemia intravenously at a dose of 40 mg/kg per day; conditions: route intravenous
Mus musculus [27] = assay: Percent increase in life span of DBA2 mice after inoculation with L1210 leukemia intravenously at a dose of 45 mg/kg per day; conditions: route intravenous; how it was run: as §1
Mus musculus [28] = assay: Number of survivors on 60th day at dose 50 mg/kg/day in 9 mice implanted with P388 leukemia cell line; 0/9
Mus musculus [29] = assay: Number of survivors of DBA2 mice on 30th day after inoculation with L1210 leukemia cell line intravenously at a dose of 40 mg/kg/day; 0/10; conditions: route intravenous
Mus musculus [30] = assay: Number of survivors of DBA2 mice on 30th day after inoculation with L1210 leukemia cell line intravenously at a dose of 45 mg/kg/day; 0/10; conditions: route intravenous
Mus musculus [31] = assay: Percent increase in life span at dose 20 mg/kg/day in 10 mice implanted with P388 leukemia cell line; how it was run: as §2
Mus musculus [32] = assay: Percent increase in life span at dose 45 mg/kg/day in 10 mice implanted with P388 leukemia cell line
Mus musculus [33] = assay: Number of survivors on 60th day at dose 30 mg/kg/day in 10 mice implanted with P388 leukemia cell line; 0/10
Mus musculus [34] = assay: Number of survivors on 60th day at dose 40 mg/kg/day in 10 mice implanted with P388 leukemia cell line; 0/10
Mus musculus [35] = assay: Number of survivors on 60th day at dose 45 mg/kg/day in 10 mice implanted with P388 leukemia cell line; 0/10
Mus musculus [36] = assay: Number of survivors on 30th day at dose 20 mg/kg/day in 10 mice implanted with P388 leukemia cell line; 0/10
Mus musculus [37] = assay: Number of survivors on 30th day at dose 40 mg/kg/day in 10 mice implanted with P388 leukemia cell line; 0/10
Mus musculus [38] = assay: Number of survivors on 30th day at dose 45 mg/kg/day in 10 mice implanted with P388 leukemia cell line; 2/10
Mus musculus [39] = assay: Number of survivors of DBA2 mice on 60th day after inoculation with L1210 leukemia cell line intravenously at a dose of 40 mg/kg/day; 0/10; conditions: route intravenous
Mus musculus [40] = assay: Number of survivors of DBA2 mice on 60th day after inoculation with L1210 leukemia cell line intravenously at a dose of 45 mg/kg/day; 0/10; conditions: route intravenous
Mus musculus [41] = assay: Number of survivors on 30th day at dose 50 mg/kg/day in 9 mice implanted with P388 leukemia cell line; 0/9
Mus musculus [42] = assay: Number of survivors on 30th day at dose 30 mg/kg/day in 10 mice implanted with P388 leukemia cell line; 1/10
Mus musculus [43] = assay: Number of survivors on 60th day at dose 50 mg/kg/day in 10 mice implanted with P388 leukemia cell line; 0/10
Mus musculus [44] = assay: Number of survivors on 30th day at dose 50 mg/kg/day in 10 mice implanted with P388 leukemia cell line; 0/10
Mus musculus [45] = assay: Number of survivors on 60th day at dose 10 mg/kg/day in 10 mice implanted with P388 leukemia cell line; 0/10
Mus musculus [46] = assay: Number of survivors on 30th day at dose 10 mg/kg/day in 10 mice implanted with P388 leukemia cell line; 0/10

CC[C@]1(O)C[C@@H]2C[N@](CCc3c([nH]c4ccccc34)[C@@](C(=O)OC)(c3cc4c(cc3OC)N(C)[C@@]3(C)[C@@](O)(C(=O)N[C@@H](Cc5c[nH]c6ccccc56)C(=O)OC)[C@H](O)[C@]5(CC)C=CCN6CC[C@]43[C@@H]65)C2)C1
ILS at 50 mg/kg/day (Mus musculus [1]): 47.4% | ILS at 55 mg/kg/day (Mus musculus [2]): 60.2% | Survivors (Mus musculus [3]): 1 | Survivors (Mus musculus [4]): 2 | ILS at 70 mg/kg/day (Mus musculus [5]): 145% | Survivors (Mus musculus [6]): 0 | Survivors (Mus musculus [7]): 0 | Survivors (Mus musculus [8]): 1 | ILS at 30 mg/kg/day (Mus musculus [9]): 33.9% | ILS at 40 mg/kg/day (Mus musculus [10]): 42.8% | ILS at 55 mg/kg/day (Mus musculus [11]): 85.8% | ILS at 60 mg/kg/day (Mus musculus [12]): 132% | Survivors (Mus musculus [13]): 0 | Survivors (Mus musculus [14]): 0 | Survivors (Mus musculus [15]): 0 | Survivors (Mus musculus [16]): 1 | Survivors (Mus musculus [17]): 0 | Survivors (Mus musculus [18]): 3 | Survivors (Mus musculus [19]): 2 | Survivors (Mus musculus [20]): 3 | Survivors (Mus musculus [21]): 0 | Survivors (Mus musculus [22]): 0 | Survivors (Mus musculus [23]): 5 | ILS at 50 mg/kg/day (Mus musculus [24]): 110%

CCOC(=O)[C@@H](Cc1c[nH]c2ccccc12)NC(=O)[C@@]1(O)[C@H](O)[C@]2(CC)C=CCN3CC[C@@]4(c5cc([C@@]6(C(=O)OC)C[C@H]7C[N@](CCc8c6[nH]c6ccccc86)C[C@](O)(CC)C7)c(OC)cc5N(C)[C@@]14C)[C@@H]32
Survivors (Mus musculus [25]): 0 | ILS at 40 mg/kg/day (Mus musculus [26]): 21.8% | ILS at 45 mg/kg/day (Mus musculus [27]): 34.6% | Survivors (Mus musculus [28]): 0 | Survivors (Mus musculus [29]): 0 | Survivors (Mus musculus [30]): 0 | ILS at 20 mg/kg/day (Mus musculus [31]): 18.7% | ILS at 30 mg/kg/day (Mus musculus [9]): 41.4% | ILS at 40 mg/kg/day (Mus musculus [10]): 53.8% | ILS at 45 mg/kg/day (Mus musculus [32]): 85% | Survivors (Mus musculus [33]): 0 | Survivors (Mus musculus [34]): 0 | Survivors (Mus musculus [35]): 0 | Survivors (Mus musculus [36]): 0 | Survivors (Mus musculus [37]): 0 | Survivors (Mus musculus [38]): 2 | Survivors (Mus musculus [39]): 0 | Survivors (Mus musculus [40]): 0 | Survivors (Mus musculus [41]): 0 | ILS at 50 mg/kg/day (Mus musculus [24]): 59% | Survivors (Mus musculus [42]): 1

CCOC(=O)[C@H](CCC(=O)O)NC(=O)[C@@]1(O)[C@H](O)[C@]2(CC)C=CCN3CC[C@@]4(c5cc([C@@]6(C(=O)OC)C[C@H]7C[N@](CCc8c6[nH]c6ccccc86)C[C@](O)(CC)C7)c(OC)cc5N(C)[C@@]14C)[C@@H]32
Survivors (Mus musculus [25]): 0 | ILS at 20 mg/kg/day (Mus musculus [31]): 10% | Survivors (Mus musculus [43]): 0 | ILS at 40 mg/kg/day (Mus musculus [10]): 34.5% | Survivors (Mus musculus [34]): 0 | Survivors (Mus musculus [36]): 0 | Survivors (Mus musculus [37]): 0 | Survivors (Mus musculus [44]): 0 | Survivors (Mus musculus [45]): 0 | Survivors (Mus musculus [46]): 0 | ILS at 50 mg/kg/day (Mus musculus [24]): 2.8%
